Converted amounts (≈) assume the structure as drawn.

For orientation: MIC50 means the lowest concentration that inhibits either 50% of growth or 50% of the strains tested, depending on the study. High values mean lower susceptibility, low ones higher susceptibility.

Format in all cases: functional
For assay [1], the system named is Candida albicans. In words: Antifungal activity against azole-susceptible Candida albicans 5457 after 48 hrs. The settings on record: Candida albicans, 5457, 48 h. The method in brief: (§1)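 Liquid microtiter broth assay in YPD, cells incubated 48 h at 30°C with drug (e.g. FLC 0.2–200 µg/ml; KTC 0.001–1.2 µg/ml). Growth read as OD620 and expressed relative to drug-free growth of the same strain. MIC50 taken as the first concentration reducing growth by 50%. Mean of three independent experiments, each in duplicate.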

Assay [2] relates to Candida albicans. In words: Antifungal activity against tac1/tac1 deficient Candida albicans SZY31 after 48 hrs. The note with it: SZY31, 48 h. The method in brief:
as §1

Assay [3] has as its system Candida albicans. The assay is described as follows: Antifungal activity against azole-resistant Candida albicans 5674 after 48 hrs. The note with it: Candida albicans, 5674, 48 h. The method in brief:
as §1

In assay [4] the test system is Candida albicans. The assay is described as follows: Antifungal activity against cdr2/cdr2 deficient Candida albicans STY7 after 48 hrs. The note with it: STY7, 48 h. An outline of the steps: as §1
Assay [5] has as its system Candida albicans. The assay is described as follows: Antifungal activity against cdr1/cdr1 deficient Candida albicans STY19 after 48 hrs. The note with it: STY19, 48 h. An outline of the steps:
as §1

In assay [6] the test system is Candida albicans. The assay is described as follows: Antifungal activity against cdr1/cdr1/cdr2/cdr2 deficient Candida albicans STY31 after 48 hrs. The note with it: STY31, 48 h. The method in brief: as §1
Assay [7] relates to Candida albicans. In words: Antifungal activity against Candida albicans STY47 expressing cdr2 gene after 48 hrs. The settings on record: STY47, 48 h. An outline of the steps:
as §1

Assay [8] has as its system Candida albicans. The assay is described as follows: Ratio of MIC50 for Candida albicans 5674 to MIC50 for cdr1/cdr1 deficient Candida albicans STY19. The method in brief: (§2)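 Ratios use MIC50s from the YPD liquid microtiter assay (48 h, 30°C, OD620 growth relative to drug-free control). MIC50 is the first concentration giving a 50% growth reduction, as the mean of three independent experiments in duplicate. The MIC50 of one strain is divided by that of the other.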

Assay [9] relates to Candida albicans. The assay is described as follows: Ratio of MIC50 for Candida albicans 5674 to MIC50 for cdr2/cdr2 deficient Candida albicans STY7. The method in brief: as §2
Assay [10] deals with Candida albicans. The assay is described as follows: Ratio of MIC50 for Candida albicans 5674 to MIC50 for cdr1/cdr1/cdr2/cdr2 deficient Candida albicans STY31. An outline of the steps: as §2
Assay [11] concerns Candida albicans. The assay is described as follows: Ratio of MIC50 for Candida albicans 5674 to MIC50 for Candida albicans STY47 expressing cdr2 gene. An outline of the steps: as §2
The subject of assay [12] is Candida albicans. In words: Ratio of MIC50 for Candida albicans 5674 to MIC50 for tac1/tac1 deficient Candida albicans SZY31. An outline of the steps:
as §2

For assay [13], the system named is Candida albicans. The assay is described as follows: Ratio of MIC50 for cdr1/cdr1 deficient Candida albicans STY19 to MIC50 for cdr1/cdr1/cdr2/cdr2 deficient Candida albicans STY31. The method in brief: as §2

Turning to `C[C@@H]1[C@H](O)[C@@H](C)/C=C/C=C/C=C/C=C/C=C/C=C/C=C/[C@H](O[C@@H]2O[C@H](C)[C@@H](O)[C@H](N)[C@@H]2O)C[C@@H]2O[C@](O)(C[C@@H](O)C[C@@H](O)[C@H](O)CC[C@@H](O)C[C@@H](O)CC(=O)O[C@H]1C)C[C@H](O)[C@H]2C(=O)O` [AMPHOTERICIN B], the MIC50 in assay [1] worked out at 1 µg/mL (≈ 1.08 µM); in [2], 1 µg/mL (≈ 1.08 µM); in [3], 2 µg/mL (≈ 2.16 µM); in [4], 2 µg/mL (≈ 2.16 µM); in assay [5], 2 µg/mL (≈ 2.16 µM); in assay [6], 2 µg/mL (≈ 2.16 µM).
In the case of `OC(Cn1cncn1)(Cn1cncn1)c1ccc(F)cc1F` [FLUCONAZOLE], the MIC50 amounted to 3.1 µg/mL (≈ 10.1 µM) in [1]; 6.2 µg/mL (≈ 20.2 µM) in [2]; 150 µg/mL (≈ 490 µM) in assay [3]; 100 µg/mL (≈ 327 µM) in assay [4]; 25 µg/mL (≈ 81.6 µM) in assay [5]; 0.4 µg/mL (≈ 1.31 µM) in assay [6]. The compound further had an MIC50 in assay [7] of 6.3 µg/mL (≈ 20.6 µM). Further, the Ratio in [8] stood at 6; in assay [9] it was 1.5; in [10], 375; in [11], 16.
As to `OCCN1CCN(CCCN2c3ccccc3Sc3ccc(C(F)(F)F)cc32)CC1` [FLUPHENAZINE], the MIC50 was determined as 75 µg/mL (≈ 171 µM) in assay [1]; 38 µg/mL (≈ 86.9 µM) in assay [2]; 75 µg/mL (≈ 171 µM) in assay [3]; 75 µg/mL (≈ 171 µM) in [4]; 50 µg/mL (≈ 114 µM) in assay [5]; 25 µg/mL (≈ 57.1 µM) in assay [6]. Further, the Ratio stood at 1.5 in assay [8], 1 in assay [9], 2 in [12] and 2 in assay [13].
As for `CCC(C)n1ncn(-c2ccc(N3CCN(c4ccc(OCC5COC(Cn6cncn6)(c6ccc(Cl)cc6Cl)O5)cc4)CC3)cc2)c1=O` (stereo unspecified) [ITRACONAZOLE], the MIC50 came out at 0.0125 µg/mL (≈ 0.0177 µM) in [1]; 0.0063 µg/mL (≈ 0.00893 µM) in assay [2]; 0.2 µg/mL (≈ 0.283 µM) in [3]; 0.2 µg/mL (≈ 0.283 µM) in [4]; 0.025 µg/mL (≈ 0.0354 µM) in assay [5]; 0.0004 µg/mL (≈ 0.000567 µM) in [6]. Also, the Ratio in [8] is given as 8; in assay [9] it was 1; in assay [10], 500.
With `CC(=O)N1CCN(c2ccc(OCC3COC(Cn4ccnc4)(c4ccc(Cl)cc4Cl)O3)cc2)CC1` (stereo unspecified) [KETOCONAZOLE], the MIC50 came to 0.018 µg/mL (≈ 0.0339 µM) in [1]; 0.009 µg/mL (≈ 0.0169 µM) in [2]; 0.6 µg/mL (≈ 1.13 µM) in assay [3]; 0.4 µg/mL (≈ 0.753 µM) in assay [4]; 0.15 µg/mL (≈ 0.282 µM) in assay [5]; 0.002 µg/mL (≈ 0.00376 µM) in assay [6]. Further, the Ratio in [8] is reported as 4; in assay [9], 1.5; in [10], 300.
For the compound `CC/N=c1\cc2oc3cc(NCC)c(C)cc3c(-c3ccccc3C(=O)OCC)c-2cc1C.Cl` [RHODAMINE 6G HYDROCHLORIDE], the MIC50 in assay [1] worked out at 8 µg/mL; in assay [2], 2 µg/mL; in assay [3] it was 16 µg/mL; in assay [4], 16 µg/mL; in assay [5], 8 µg/mL; in [6], 8 µg/mL.

For the origin of these results see ChEMBL document CHEMBL1649166, “Relative contributions of the Candida albicans ABC transporters Cdr1p and Cdr2p to clinical azole resistance” (2009).
